Activity calls are given as the source filed them. No cut-off for these calls is given here.

The source of these data is ChEMBL document CHEMBL1833913, “Structure-activity relationship study of pyridazine derivatives as glutamate transporter EAAT2 activators” (Bioorg Med Chem Lett, 2011).

Test [1] concerns Astrocyte. Kind of test: Increase of EAAT2 expression in mouse primary astrocytes at 10 uM after 4 hrs by Western blot analysis relative to control. It counts as functional. In a few lines:
(§1)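 PA-EAAT2 cells (primary astrocyte line stably expressing EAAT2 mRNA) were incubated with compound at 10 μM for 4 h or 24 h. Cells were then harvested and EAAT2 protein measured by Western blot. Results are given as fold increase over DMSO control.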
Background: In western blotting, separated proteins are transferred to a membrane and probed.

For test [2], the system named is Astrocyte. Kind of test: Increase of EAAT2 expression in mouse primary astrocytes at 1 uM after 24 hrs by Western blot analysis relative to beta-actin protein expression. It counts as functional. The method in brief:
(§2)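 PA-EAAT2 cells (primary astrocyte line stably expressing EAAT2 mRNA) were exposed for 24 h to a 6-point series (0.1, 0.3, 1.0, 5.0, 10.0, 30.0 μM). EAAT2 protein was measured by Western blot and normalised separately to β-actin or GAPDH. Fold increase and EC50 were derived from the dose-response. Values are means of four separate experiments.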

For test [3], the system named is Astrocyte. Put plainly: Increase of EAAT2 expression in mouse primary astrocytes at 10 uM after 24 hrs by Western blot analysis relative to beta-actin protein expression. The format is functional. In a few lines: as §2
Test [4] has as its system Astrocyte. Put plainly: Increase of EAAT2 expression in mouse primary astrocytes at <5 uM after 24 hrs by Western blot analysis relative to control. The format is functional.
Test [5] deals with Astrocyte. Kind of test: Increase of EAAT2 expression in mouse primary astrocytes at 1 uM after 24 hrs by Western blot analysis relative to GAPDH protein expression. It counts as functional. In a few lines: as §2
Test [6] has as its system Astrocyte. Put plainly: Increase of EAAT2 expression in mouse primary astrocytes at 10 uM after 24 hrs by Western blot analysis relative to control. The format is functional. In a few lines: as §1
Test [7] has as its system Astrocyte. Kind of test: Increase of EAAT2 expression in mouse primary astrocytes after 24 hrs by Western blot analysis relative to beta-actin protein expression. The format is functional, cell-based. The method in brief: as §2
In test [8] the test system is Astrocyte. Kind of test: Increase of EAAT2 expression in mouse primary astrocytes at 10 uM after 24 hrs by Western blot analysis relative to GAPDH protein expression. It counts as functional. The method in brief: as §2
Test [9] relates to Astrocyte. Put plainly: Increase of EAAT2 expression in mouse primary astrocytes after 24 hrs by Western blot analysis relative to GAPDH protein expression. The format is functional, cell-based. In a few lines: as §2

Usually EC50 stands for the midpoint of the concentration-response curve. `Fc1cccc(Cl)c1CCSc1ccc(-c2ccccn2)nn1`: the “fold change (FC)” value in the test with Astrocyte [1] is 1.9; in the test with Astrocyte [2], 1.2; in the test with Astrocyte [3], 6.7; in the test on Astrocyte [4], over 6; with Astrocyte [5], 1.2; in the test with Astrocyte [6], 6.7. Besides, the “fold change (FC)” value in the test with Astrocyte [8] is given as 5.3. In addition, the EC50 in the test on Astrocyte [7] and with Astrocyte [9] was 3300 nM each time.

As to `Clc1cccc(Cl)c1CSc1ccc(-c2ccccn2)nn1`, the “fold change (FC)” value was determined as 1.5 in the test with Astrocyte [1]; 3 with Astrocyte [2]; 3.9 in the test on Astrocyte [3]; 3.5 with Astrocyte [5]; 3.9 with Astrocyte [6]; 3.5 in the test with Astrocyte [8]. The half-maximal effective concentration (EC50) with Astrocyte [7] and in the test with Astrocyte [9] was 500 nM each time.

Consider `Clc1cccc(CSc2ccc(-c3ccccn3)nn2)c1`, for which the “fold change (FC)” value in the test on Astrocyte [1] came out at 2.1; in the test on Astrocyte [2] it was 4; in the test on Astrocyte [3] it was 4.1; with Astrocyte [5], 4.2; in the test with Astrocyte [6], 4.1; in the test with Astrocyte [8], 3.8. Further, the EC50 in the test with Astrocyte [7] was 1700 nM; in the test with Astrocyte [9], 500 nM.

Consider `Clc1ccccc1CSc1ccc(-c2ccccn2)nn1`, for which the “fold change (FC)” value in the test with Astrocyte [1] was 2.1; with Astrocyte [2], 1.1; with Astrocyte [3] it was 4; with Astrocyte [5], 1.6; in the test on Astrocyte [6], 4; with Astrocyte [8], 4.5. Also, the results for the EC50 in the test with Astrocyte [7] and with Astrocyte [9] were 3300 nM and 3200 nM, respectively.

Consider `Fc1ccc(CSc2ccc(-c3ccccn3)nn2)c(F)c1`, for which the “fold change (FC)” value in the test with Astrocyte [1] is 2.4; in the test on Astrocyte [2], 1; in the test with Astrocyte [3] it was 3.8; in the test with Astrocyte [5] it was 1; in the test with Astrocyte [6] it was 3.8; in the test on Astrocyte [8], 3.7. Also, the EC50 with Astrocyte [7] and with Astrocyte [9] was 2600 nM each time.

Regarding `Cc1cccc(C)c1CSc1ccc(-c2ccccn2)nn1`, in the test on Astrocyte [1], the “fold change (FC)” value is “inactive”. For the same compound, the “fold change (FC)” value in the test with Astrocyte [2] was 2; in the test on Astrocyte [3] it was 6.5; with Astrocyte [4], over 6; in the test on Astrocyte [5] it was 2; in the test on Astrocyte [6], 6.5; in the test on Astrocyte [8] it was 6.4. Also, the EC50 with Astrocyte [7] was 2600 nM; in the test on Astrocyte [9] it was 2400 nM.

`c1ccc(-c2ccc(SC3CCCc4ccccc43)nn2)nc1` (stereo not given): in the test with Astrocyte [1], the “fold change (FC)” value was “inactive”. Further, the “fold change (FC)” value with Astrocyte [2] came out at 2.4; with Astrocyte [3], 5.3; in the test with Astrocyte [5] it was 2.8; in the test with Astrocyte [6], 5.3; with Astrocyte [8], 4.5. The figures for the EC50 in the test with Astrocyte [7] and in the test with Astrocyte [9] were 1900 nM and 1700 nM, respectively.

`CC(Sc1ccc(-c2ccccn2)nn1)c1c(F)cccc1Cl` (stereo not given): the “fold change (FC)” value with Astrocyte [1] is 1.7; in the test with Astrocyte [2], 1.5; in the test with Astrocyte [3], 5.5; in the test on Astrocyte [5], 1.8; with Astrocyte [6], 5.5; in the test with Astrocyte [8], 5.2. Further, the values for the EC50 in the test with Astrocyte [7] and in the test on Astrocyte [9] were 3900 nM and 2400 nM, respectively.

Regarding `Cc1ccc(CSc2ccc(-c3ccccn3)nn2)c(C)c1`, the “fold change (FC)” value in the test with Astrocyte [1] is on record as 1.9; in the test with Astrocyte [2], 2; in the test with Astrocyte [3] it was 6.4; with Astrocyte [4] it was over 6; with Astrocyte [5], 2.2; in the test on Astrocyte [6], 6.4. For the same compound, the “fold change (FC)” value with Astrocyte [8] worked out at 6. Moreover, the EC50 in the test with Astrocyte [7] came to 2700 nM; with Astrocyte [9], 1800 nM.
